# Screens: PubChem BioAssay, several laboratories
# CASP6 VEID inh – human caspase-6 inhibitors, primary screen, biochemical, VEID-R110 fluorescence, single point, set 2; purified caspase-6, Z-VEID-R110 cleavage fluorescence; AID 686996, 2013; inhibition, % at 12.5 µM; P55212; 0.53% of 350,000 active;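 active = mean inhibition across replicates at least about 35%, with every replicate also reaching that limit, limit read from the data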;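 note: 0% = median of neutral control wells and 100% = no fluorescence left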
# Target sequence (P55212 24-179 limits assumed): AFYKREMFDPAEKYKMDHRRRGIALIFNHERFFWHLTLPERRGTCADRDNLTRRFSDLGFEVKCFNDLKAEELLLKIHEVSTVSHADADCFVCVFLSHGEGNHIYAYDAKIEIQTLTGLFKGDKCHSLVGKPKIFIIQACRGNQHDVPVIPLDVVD
# Target sequence (P55212 194-293 limits assumed): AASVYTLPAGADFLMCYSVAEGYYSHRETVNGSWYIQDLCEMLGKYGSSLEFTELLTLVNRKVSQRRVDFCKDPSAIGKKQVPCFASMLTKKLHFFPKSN
# T cell HTS – modulators of CD8 T cell-vesicle binding, primary screen, mouse 2C CD8+ T cells, flow cytometry; AID 2052, 2009; response (vesicle binding), % at 7 µM; 2C CD8+ T cell-vesicle binding; hits give low values; 0.068% of 330,000 active;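 active = response, share of CD8 T cells binding vesicles, and their 90th percentile fluorescence all below set limits, cut at about 80% in these data, passing the limit was not always enough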;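 note: values below 100% mean blocked vesicle binding to the CD8+ T cells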
#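 Also added: QL9-peptide-loaded Drosophila micro-vesicles bearing Ld, ICAM-1 and B7-1; Test system: purified 2C TCR transgenic mouse naive CD8+ T cells; Measured by: cytometric PE anti-B7-1 and Alexa647 anti-CD8 signals after 1% paraformaldehyde fixation; Timing: binding step 1.5 h, 37 °C, antibody labelling 20 min, ice.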
# Vif inh – HIV Vif self-association inhibitors, primary screen, imaging, HEK293T, single point | HEK293T cells, Vif self-association by quenched fluorescence, 24 h | inhibition, % at 7.49 µM | 0.35% of 340,000 active | AID 602346, 2012; in the data active = inhibition above about 50%, passing the limit was not always enough
# Myeloid diff 2 – induction of myeloid progenitor differentiation, primary screen, cell-based, flow cytometry, MLPCN library. ER-HoxA9 myeloid progenitors, lysozyme-GFP differentiation. calls only at 10 µM. 1% of 360,000 active. AID 624256, 2012;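 active = normalized GFP-positive differentiation at or above the plate's own cutoff, the solvent-only control mean plus 3 SD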;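 note: cells exposed to compound for four days before flow analysis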
# Numbers without * were called inactive; i = inactive; ? = inconclusive; . = no result shown; + = active, no number. Sampled rows, rich in hits. Any-hit rate of the full collection: about 1.4%.
SMILES,CASP6 VEID inh,T cell HTS,Vif inh,Myeloid diff 2
COc1ccc(-c2cc(C(F)(F)F)c3c(N)c(C(=O)NCCSC)sc3n2)cc1,-2,171,5,i
COC(=O)C[C@H]1CC[C@@H]2[C@H](COc3ccc(NC(=O)c4cnccn4)cc3C(=O)N2C)O1,57*,.,.,.
COc1cc(CNC(C)c2ccccc2)c(Br)cc1OCC(N)=O (centres undefined),80*,352,.,i
COc1ccc(CNC(=O)c2ccc(N3CCOCC3)c([N+](=O)[O-])c2)cc1,-1,254,32,i
O=C(C[C@H]1C=C[C@@H](NC(=O)C2CC2)[C@@H](CO)O1)Nc1nccs1,4,.,.,.
Cn1c(=O)[nH]c(=O)c2c1nc([N+](=O)[O-])n2Cc1ccccc1,14,144,99*,?
O=C1CC(NS(=O)(=O)c2cc(F)ccc2F)CN1c1cccc(F)c1 (centres undefined),37*,428,-11,i
COCCCNC(=O)CSc1ccsc1[N+](=O)[O-],20,288,-9,i
C/C=C/c1ccc([C@H]2[C@@H](CN(C)C(=O)CC)N(C(=O)C3CC3)[C@H]2CO)cc1,2,.,.,.
CCCCCc1ccc(-c2ccc(/C=C/C(N)=O)cc2)nc1,.,329,1,+
Fc1ccc(N2CCN(c3ncnc4c3nnn4Cc3ccccc3Cl)CC2)cc1,.,306,.,i
COC(=O)c1cc(OC)c(OC)cc1NC(=O)C1CCC(=O)N1S(=O)(=O)c1ccc(C)cc1 (centres undefined),.,380,3,i
O=C(O)Cc1sc(Nc2ccccc2)nc1-c1cccs1,1,410,?,+
COc1ccc(NC(=O)CSc2nnc(C)c3ccccc23)cc1,5,400,-2,i
COc1ccc(S(=O)(=O)N(C)C[C@@H]2OCCCC[C@H](C)Oc3ccc(N(C)C)cc3C(=O)N([C@H](C)CO)C[C@@H]2C)cc1,3,.,.,.
Cc1ccc[n+](C(C)C(=O)c2ccc(Cl)cc2)c1 (centres undefined),-8,284,-3,+
CO[C@@H]1CN(C)C(=O)c2ccc(NS(=O)(=O)c3cccc(C)c3)cc2OC[C@@H](C)N(Cc2cc(F)ccc2F)C[C@H]1C,2,.,.,.
COc1ccc(S(=O)(=O)N(C)C[C@H]2Oc3cc(C#CC4CC4)ccc3S(=O)(=O)N([C@@H](C)CO)C[C@H]2C)cc1,0,.,.,.
O=c1cnn(Cc2c(Cl)cccc2Cl)c2ccccc12,-1,272,16,+
CN(C(=O)NC1CCCCC1)[C@H]1C[C@H]2c3[nH]c4ccccc4c3CCN2C(=O)[C@H]1CO,29,.,.,i
COc1ccc(-n2c(C)cc(/C=C3/SC(=S)N(C)C3=O)c2C)cc1,-2,320,7,+
O=C(N[C@H]1C=C[C@H](CC(=O)N2CCc3ccccc3C2)O[C@@H]1CO)C1CCOCC1,0,.,.,.
CCOC(=O)C1=C(CSc2nc(CC)c(C)cc2C#N)OC(N)=C(C#N)C1c1ccc(OC)cc1 (centres undefined),.,670,6,+
COc1ccc(S(=O)(=O)Nc2ccc3c(c2)CC(=O)N([C@H](C)CO)C[C@@H](C)[C@H](CN(C)C(=O)Nc2cccc4ccccc24)O3)cc1,15,.,.,.
CC1CCCCC12NC(=O)N(Cc1cc(=O)n3ccsc3n1)C2=O (centres undefined),42*,181,3,i
SMILES,CASP6 VEID inh,T cell HTS,Vif inh,Myeloid diff 2
COc1ccc(S(=O)(=O)NCc2ccc3c(c2)OCO3)cc1OC,0,505,114*,i
CC1CCc2sc(C(=O)NN=C3CCC(c4ccccc4)CC3)cc2C1 (centres undefined),-1,136,7,+
COc1ccc2c(c1)c(=O)oc1cc(OCC(=O)NCC3CCC(C(=O)O)CC3)ccc12 (centres undefined),3,223,55*,i
O=C(NC[C@@H]1CC[C@@H]2[C@@H](CN2S(=O)(=O)c2ccccc2[N+](=O)[O-])O1)C1CCOCC1,53*,.,.,.
CN1C(=O)c2cc(NC(=O)c3cccc(F)c3)ccc2OC[C@H]2O[C@@H](CC(=O)N3CCc4ccccc4C3)CC[C@@H]21,-2,.,.,.
Cc1ccc(S(=O)(=O)N(CC(=O)NCCC2=CCCCC2)Cc2ccccc2)cc1,.,813,-11,+
C[C@@H]1CN([C@@H](C)CO)C(=O)c2cc(NC(=O)CCC(F)(F)F)ccc2O[C@@H](C)CCCCO[C@@H]1CN(C)C(=O)Nc1ccc(F)cc1,0,.,.,.
C[C@H]1CCC(=O)N([C@H](CN=[N+]=[N-])Cc2ccccc2)CC1,-4,464,59*,i
COc1ccc(C(=O)/C=C/c2cccc(OCc3ccccc3)c2)cc1CSCC(=O)O,44*,514,0,i
COc1ccc2cc(C#N)c(NC(C)C)nc2c1,.,720,12,i
O=S(=O)(NC[C@H]1CC[C@@H]2[C@@H](CN2Cc2cccc(-c3ccccn3)c2)O1)c1ccccc1,-4,.,.,.
O=[N+]([O-])c1ccc2nc(-c3ccccc3[N+](=O)[O-])[nH]c2c1,38*,190,5,i
COc1ccc2cc(C#N)c(N3CCOCC3)nc2c1,-1,299,8,+
CN1C(=O)c2cc(NC(=O)C3CCCC3)ccc2OC[C@H]2O[C@H](CC(=O)NCC(F)(F)F)CC[C@H]21,1,.,.,.
COc1ccc(Oc2cc(F)nc(N)n2)cc1,-3,199,.,i
O=C(/C=C/c1cccc([N+](=O)[O-])c1)c1ccc([N+](=O)[O-])o1,5,321,?,+
CCCCNC(=O)CCC(=O)Nc1ccc2nc(N3CCCCC3)cc(C)c2c1,7,124,-7,+
Cc1ccc(S(=O)(=O)N2[C@@H](c3ccc(Cl)cc3)C(C(=O)O)=C[C@H]2CC2CCCC2)cc1,15,298,.,+
c1coc(CSSCc2ccco2)c1,82*,618,15,i
CCn1c2ccccc2c2c3ncc4cccn4c3ccc21,5,145,14,+
Cc1ccc(NC(=O)CSc2sc3c(O)cc(=O)[nH]c3c2C#N)c(F)c1,29,230,-7,i
COc1ccc(OC)c(S(=O)(=O)N2CCCC(C(=O)NCc3cccnc3)C2)c1 (centres undefined),4,277,60*,i
O=C(C[C@H]1C[C@H]2c3cc(NC(=O)c4cccnc4)ccc3O[C@H]2[C@@H](CO)O1)NCCN1CCCCC1,-1,.,.,.
Cc1ccc(CNC(=O)CN(c2cccc([N+](=O)[O-])c2)S(=O)(=O)c2ccccc2)cc1,.,264,-1,i
COc1ccc(OC)c(C(C)NC(C)=O)c1 (centres undefined),.,275,0,+
SMILES,CASP6 VEID inh,T cell HTS,Vif inh,Myeloid diff 2
O=C(O)CN1C(=O)/C(=C\c2cc(Br)ccc2OCc2ccc(Cl)cc2Cl)SC1=S,86*,81,-5,i
Nc1ccc(-c2c3ccc(=O)cc-3oc3cc(O)ccc23)c(C(=O)O)c1,.,370,73*,+
CCOC(=O)c1[nH]c(C)c(C(=O)OCC)c1C,1,740,0,i
COc1ccc(CCN(C)CCc2ccc(OC)c(OC)c2)cc1OC,.,328,-3,+
O=C(CN1C(=O)/C(=C\c2ccco2)SC1=S)Nc1ccc(O)cc1C(=O)O,73*,213,5,i
Cc1cc(C)c(C)c(S(=O)(=O)N2CCN(C(=O)c3cc(=O)[nH]c4ccccc34)CC2)c1C,.,378,5,+
O=C(C[C@@H]1CC[C@@H]2[C@H](COC[C@@H](O)CN2Cc2cc(F)ccc2F)O1)NCc1ccc(Cl)cc1,5,.,.,.
